{"source": "ChEMBL document CHEMBL4017491", "about": "“Phthalazino[1,2-b]quinazolinones as p53 Activators: Cell Cycle Arrest, Apoptotic Response and Bak-Bcl-xl Complex Reorganization in Bladder Cancer Cells” (J Med Chem, 2017)", "key": {"T-24 [1]": {"system": "T-24", "test": "Induction of apoptosis in human T24 cells assessed as increase in […] level up to 10 uM after 24 hrs by Western blot analysis", "assay_type": "functional, cell-based", "summary_of_the_method": "(§1)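 T24 cells (3 × 10^5 per well) grown to 85–95% confluence, then exposed 24 h to 0–10 μM. Whole-cell extracts run on SDS-PAGE and blotted to nitrocellulose. Probed with the indicated antibodies and AP-linked anti-rabbit IgG, with ECL detection. Blots stripped and reprobed for β-actin as loading control.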"}, "T-24 [2]": {"system": "T-24", "test": "Effect on cell cycle distribution in human T24 cells assessed as early apoptotic cells at 10 uM after 1 hr by Annexin V-FITC/propidium iodide staining based FACS analysis relative to control", "assay_type": "functional"}, "T-24 [3]": {"system": "T-24", "test": "Effect on cell cycle distribution in human T24 cells assessed as early apoptotic cells at 5 uM after 1 hr by Annexin V-FITC/propidium iodide staining based FACS analysis relative to control", "assay_type": "functional"}, "T-24 [4]": {"system": "T-24", "test": "Antiproliferative activity against human T24 cells harboring p53 siRNA up to 5 uM after 48 hrs by MTT assay", "assay_type": "functional, cell-based", "summary_of_the_method": "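T24 cells pre-exposed to p53-siRNA or scrambled RNA for 24 h, then treated with a concentration series for 48 h. Proliferation measured by MTT read at 490 nm, expressed as % of control absorbance.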"}, "T-24 [5]": {"system": "T-24", "test": "Induction of apoptosis in human T24 cells assessed as early apoptotic cells at 1 uM by Annexin V-FITC/propidium iodide based flow cytometric analysis (reference value: 1.79%)", "assay_type": "functional"}, "T-24 [6]": {"system": "T-24", "test": "Antitumor activity against human T24 cells xenografted in BALB/C nude mouse assessed as tumor growth inhibition at 12 mg/kg, ip administered every 2 days for 16 days relative to control", "assay_type": "functional", "conditions": "T-24, ip, read-out: TGI"}, "T-24 [7]": {"system": "T-24", "test": "Effect on cell cycle distribution in human T24 cells assessed as early apoptotic cells at 1 uM after 1 hr by Annexin V-FITC/propidium iodide staining based FACS analysis relative to control", "assay_type": "functional"}, "[8]": {"molecular_target": "Cellular tumor antigen p53 (Homo sapiens) (UniProt P04637)", "sequence (P04637 whole entry, looked up)": "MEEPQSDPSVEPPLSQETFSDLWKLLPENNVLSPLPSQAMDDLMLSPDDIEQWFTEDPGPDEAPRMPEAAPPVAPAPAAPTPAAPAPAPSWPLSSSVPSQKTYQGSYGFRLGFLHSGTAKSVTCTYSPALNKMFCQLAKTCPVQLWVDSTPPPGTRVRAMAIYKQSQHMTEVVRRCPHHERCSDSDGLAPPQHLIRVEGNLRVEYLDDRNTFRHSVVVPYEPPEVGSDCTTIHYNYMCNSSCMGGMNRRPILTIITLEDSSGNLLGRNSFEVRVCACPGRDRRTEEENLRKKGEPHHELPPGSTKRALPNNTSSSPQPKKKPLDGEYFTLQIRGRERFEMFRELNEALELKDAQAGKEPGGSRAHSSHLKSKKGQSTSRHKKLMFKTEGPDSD", "test": "Activation of p53 in human T24 cells assessed as decrease in MDM2 protein level up to 10 uM after 24 hrs by Western blot analysis", "assay_type": "cell-based", "summary_of_the_method": "(§2)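 T24 cells, 3 × 10^5 per well, grown to 85−95% confluence, then exposed to 0−10 μM for 24 h. Whole-cell extracts in sample buffer run on SDS-polyacrylamide gels and transferred to nitrocellulose. Blots probed with primary antibodies and AP-linked anti-rabbit IgG, detected by ECL. Blots stripped and reprobed for β-actin as loading control.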"}, "NCI-H460": {"system": "NCI-H460", "test": "Antiproliferative activity against human NCI-H460 cells by MTT assay", "assay_type": "functional, cell-based", "summary_of_the_method": "(§3)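 Cell lines cultured in RPMI 1640 with 10% FBS. Viability read by MTT (5 mg/mL, 4 h at 37 °C), with formazan dissolved in DMSO and absorbance taken at 490 nm. Viability (%) = A490 treated / A490 control × 100. IC50 taken from dose-response curves, from three independent experiments each run in triplicate.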"}, "T-24 [9]": {"system": "T-24", "test": "Induction of apoptosis in human T24 cells assessed as increase in bax level up to 10 uM after 24 hrs by Western blot analysis", "assay_type": "functional, cell-based", "summary_of_the_method": "as §1"}, "J82 [10]": {"system": "J82", "test": "Cell cycle arrest in human J82 cells assessed as accumulation at G2 phase at 1 uM after 48 hrs by propidium iodide staining based FACS analysis (reference value: 10.92 %)", "assay_type": "functional", "summary_of_the_method": "(§4)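 Cells treated with 1−10 μM for 48 h, trypsinized, and fixed in 70% ethanol. Stained with 50 μg/mL propidium iodide and phase distribution analyzed by flow cytometry. Mean ± SD from three independent measurements.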"}, "T-24 [11]": {"system": "T-24", "test": "Induction of apoptosis in human T24 cells assessed as late apoptotic cells at 10 uM by Annexin V-FITC/propidium iodide based flow cytometric analysis (reference value: 0.193%)", "assay_type": "functional"}, "J82 [12]": {"system": "J82", "test": "Cell cycle arrest in human J82 cells assessed as accumulation at S phase at 1 uM after 48 hrs by propidium iodide staining based FACS analysis (reference value: 46.79 %)", "assay_type": "functional", "summary_of_the_method": "as §4"}, "J82 [13]": {"system": "J82", "test": "Cell cycle arrest in human J82 cells assessed as accumulation at S phase at 5 uM after 48 hrs by propidium iodide staining based FACS analysis (reference value: 46.79 %)", "assay_type": "functional", "summary_of_the_method": "as §4"}, "Escherichia coli": {"system": "Escherichia coli", "test": "Induction of DNA damage in Escherichia coli pBR322 DNA assessed as effect on mobility rate at 1 to 10 uM after 1 hr by DNA relaxation assay", "summary_of_the_method": "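Plasmid pBR322 incubated 1 h with 1–10 μM in 5 mM Tris-HCl, 50 mM NaCl, pH 7.2. Samples run on 1.5% agarose and stained with 0.5 μg/mL ethidium bromide. Lane controls: 1% DMSO (negative) and ethidium bromide (positive).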"}, "T-24 [14]": {"system": "T-24", "test": "Induction of apoptosis in human T24 cells assessed as activation of caspase-3 at 1 uM by FITC-DEVD-FMK based flow cytometric analysis (reference value: 2.8%)"}, "T-24 [15]": {"system": "T-24", "test": "Induction of DNA damage in human T24 cells assessed as gammaH2AX level up to 10 uM by immunoblot analysis", "assay_type": "functional, cell-based"}, "T-24 [16]": {"system": "T-24", "test": "Cell cycle arrest in human T24 cells assessed as effect on CDK4 expression up to 10 uM after 24 hrs by Western blot analysis", "assay_type": "functional, cell-based", "summary_of_the_method": "as §2"}, "T-24 [17]": {"system": "T-24", "test": "Induction of membrane disruption in human T24 cells at 1 to 10 uM after 1 hr by propidium iodide staining based FACS analysis", "assay_type": "functional, cell-based", "summary_of_the_method": "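T24 cells exposed 1 h to 1–10 μM, then trypsinised and washed in PBS. Resuspended in 50 μg/mL propidium iodide in PBS and analysed immediately by flow cytometry with a 488 nm argon laser.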"}, "HepG2": {"system": "HepG2", "test": "Antitumor activity against human HepG2 cells xenografted in BALB/C nude mouse assessed as tumor growth inhibition at 6 mg/kg, ip administered every 2 days for 16 days relative to control", "assay_type": "functional", "conditions": "read-out: TGI", "summary_of_the_method": "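Male BALB/C nude mice, 6 weeks old, given subcutaneous flank injection of 5 × 10^6 HepG2 cells; tumors of 80−200 mm3 randomized, n = 6/group. Dosing ip every other day, vehicle 5% DMSO in saline (v/v). Tumor length and width measured three times a week, volume V = lw2/2; growth inhibition expressed versus vehicle group. Body weight also recorded.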"}, "[18]": {"molecular_target": "Cellular tumor antigen p53 (Homo sapiens) (UniProt P04637)", "test": "Activation of p53 in human T24 cells assessed as increase in p21 protein expression after 24 hrs by Western blot analysis", "assay_type": "cell-based"}, "T-24 [19]": {"system": "T-24", "test": "Antiproliferative activity against human T24 cells by MTT assay", "assay_type": "functional, cell-based", "summary_of_the_method": "as §3"}, "T-24 [20]": {"system": "T-24", "test": "Effect on Bcl-Xl expression in human T24 cells up to 10 uM after 24 hrs by Western blot analysis", "assay_type": "functional, cell-based", "summary_of_the_method": "as §2"}, "T-24 [21]": {"system": "T-24", "test": "Induction of apoptosis in human T24 cells assessed as early apoptotic cells at 10 uM by Annexin V-FITC/propidium iodide based flow cytometric analysis (reference value: 1.79%)", "assay_type": "functional"}, "[22]": {"molecular_target": "Cellular tumor antigen p53 (Homo sapiens) (UniProt P04637)", "test": "Induction of phospho-p53 accumulation in human T24 cells assessed as activation of bak at 1 to 10 uM after 48 hrs by Hoechst 33258 staining based fluorescence confocal microscopic analysis", "assay_type": "cell-based", "summary_of_the_method": "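T24 cells treated for 48 h, fixed in 4% paraformaldehyde. Immunostained with antibody to active (N-terminal) Bak and a Cy3-conjugated secondary antibody. Imaged by confocal microscopy at 400×.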"}, "T-24 [23]": {"system": "T-24", "test": "Effect on p53 expression in human T24 cells up to 10 uM after 24 hrs by Western blot analysis", "assay_type": "functional, cell-based", "summary_of_the_method": "as §1"}}, "note": "The source made the active and inactive calls. The calls are words filed in the database; no cut-off is given here."}
{"smiles": "CN(C)CCNc1nn2c(=O)c3cc(Br)ccc3nc2c2ccccc12", "values": [{"measurement": "Activity", "setting": "T-24 [1]", "value": "Active"}, {"measurement": "Activity", "setting": "T-24 [2]", "value": 0, "unit": "%"}, {"measurement": "Activity", "setting": "T-24 [3]", "value": 0, "unit": "%"}, {"measurement": "Activity", "setting": "T-24 [4]", "value": "inactive"}, {"measurement": "Activity", "setting": "T-24 [5]", "value": 4.22, "unit": "%"}, {"measurement": "inhibition in vivo at 12 mg/kg", "setting": "T-24 [6]", "value": 54.2, "unit": "%"}, {"measurement": "Activity", "setting": "T-24 [7]", "value": 0, "unit": "%"}, {"measurement": "Activity", "setting": "[8]", "value": "Active"}, {"measurement": "IC50", "setting": "NCI-H460", "value": 5.03, "unit": "µM"}, {"measurement": "Activity", "setting": "T-24 [9]", "value": "Active"}, {"measurement": "Activity", "setting": "J82 [10]", "value": 12, "unit": "%"}, {"measurement": "Activity", "setting": "T-24 [11]", "value": 40.7, "unit": "%"}, {"measurement": "Activity", "setting": "J82 [12]", "value": 39.51, "unit": "%"}, {"measurement": "Activity", "setting": "J82 [13]", "value": 44.01, "unit": "%"}, {"measurement": "Activity", "setting": "Escherichia coli", "value": "inactive"}, {"measurement": "Activity", "setting": "T-24 [14]", "value": 7, "unit": "%"}, {"measurement": "Activity", "setting": "T-24 [15]", "value": "inactive"}, {"measurement": "Activity", "setting": "T-24 [16]", "value": "inactive"}, {"measurement": "Activity", "setting": "T-24 [17]", "value": "inactive"}, {"measurement": "inhibition in vivo at 6 mg/kg", "setting": "HepG2", "value": 43.6, "unit": "%"}, {"measurement": "Activity", "setting": "[18]", "value": "Dose-dependent effect"}, {"measurement": "IC50", "setting": "T-24 [19]", "value": 3.09, "unit": "µM"}, {"measurement": "Activity", "setting": "T-24 [20]", "value": "inactive"}, {"measurement": "Activity", "setting": "T-24 [21]", "value": 29.4, "unit": "%"}, {"measurement": "Activity", "setting": "[22]", "value": "Active"}, {"measurement": "Activity", "setting": "T-24 [23]", "value": "inactive"}]}
